# Bioassay records as filed in PubChem BioAssay.
# AHR act: activators of human aryl hydrocarbon receptor | activation, % at 5 µM | P35869 | AID 2796 | AHR-responsive luciferase reporter cells, luminescence | 320,000 compounds, 2.5% hits; in the data active = activation above about 47%;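 also: 0% = vehicle wells and 100% = reference agonist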
# proCasp3 act: activates human procaspase-3; recombinant procaspase-3 D3A, Ac-DEVD-pNA absorbance 405 nm; activation, % at 8.5 µM; 330,000 compounds, 0.11% hits; AID 463141;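 active = activation above the mean of all tested compounds plus 3 SD, cut at about 21% in these data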;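 also: 0% = DMSO alone and 100% = DMSO wells spiked with extra 5 µM PC-3 D3A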
# Target sequence (P42574 whole entry D9A/D28A/D175A): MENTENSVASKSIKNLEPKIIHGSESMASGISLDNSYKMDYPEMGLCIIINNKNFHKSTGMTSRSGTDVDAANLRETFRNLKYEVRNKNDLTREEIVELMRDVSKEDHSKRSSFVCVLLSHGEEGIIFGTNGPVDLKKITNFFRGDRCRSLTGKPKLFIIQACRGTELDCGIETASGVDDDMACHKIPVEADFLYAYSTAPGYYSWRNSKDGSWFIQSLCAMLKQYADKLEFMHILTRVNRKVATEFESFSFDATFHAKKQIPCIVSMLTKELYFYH
#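 System: Procaspase-3 D3A mutant. Medium: Zinc-free 300 mM NaCl, 50 mM HEPES, 0.01% Triton X-100. Schedule: 1 h preincubation plus 2 h reaction at 25 °C. Measured by: 405 nm absorbance of p-nitroaniline, reads at 0 and 120 min. Read-out: percent activation relative to control range.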
# PolyA inh: blocks polyadenylation in yeast reporter cells; S. cerevisiae SKY197-pL101 polyadenylation reporter, beta-gal luminescence; efflux-impaired pdr1/pdr3 knockout yeast; score 100 = 6 SD above DMSO; activity score, % at 12 µM; 300,000 compounds, 0.02% hits;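 active = lowest replicate activity score at least 50, where 100 means six control SD above control mean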;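 also: yeast exposed to compound for 9 h at 30 °C; higher score means more reporter readthrough which indicates perturbed polyadenylation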
# proCasp7 act: activates human procaspase-7, counter-screen for procaspase-3 activators; activation, % at 8.5 µM; recombinant procaspase-7, Ac-DEVD-pNA absorbance 405 nm; D23A/D198A/D206A triple mutant, cannot self-cleave; scale: DMSO 0, 5 µM enzyme 100; P55210; 330,000 compounds, 0.093% hits;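 active = percent activation above the screen-wide mean plus 3 SD, cut at about 25% in these data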
#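 System: Uncleavable procaspase-7 mutant enzyme; Amount: 2 µM procaspase-7 mutant as dispensed; Schedule: 1 h compound preincubation, 2 h substrate cleavage, 25 °C; Measured by: 405 nm absorbance of p-nitroaniline; Evaluation: percent activation from buffer-corrected 0–120 min absorbance change; Control set: low DMSO alone, high DMSO plus 5 µM PC-7.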
# * marks the source's active call; other numbers are inactive results; nt = no result given. An excerpt weighted towards active compounds, which were near 2.6% of everything screened.
SMILES,AHR act,proCasp3 act,PolyA inh,proCasp7 act
COc1ccc(CCNC(=O)CCn2c(=O)c3cccn3c3cccnc32)cc1OC,-3,10,18,-2
Cc1ccsc1/C=N/NC(=O)CO,2,-1,14,5
Cc1nn(-c2ccccc2)c2nc3c(cc12)C(=O)CCC3,55*,6,-21,-3
CC(C)Nc1nc2ccccc2c(=O)[nH]1,2,3,20,7
O=C(CCN1CCN(S(=O)(=O)c2cccc([N+](=O)[O-])c2)CC1)Nc1ccccc1F,2,-1,14,2
Cc1ccc2nc(-c3ccc(NC(=O)CCS(=O)(=O)c4ccccc4)cc3)sc2c1,-13,-12,12,-7
O=C(CNS(=O)(=O)c1ccccc1)OCC(=O)c1c[nH]c2ccccc12,47*,-7,nt,5
COc1ccc(NC(=O)CCCCCn2nnc3ccccc3c2=O)cc1,nt,nt,5,nt
CN(Cc1ccccc1)C(=O)CCC1CCN(C(=O)CCC(F)(F)F)CC1,4,-3,-2,1
Cn1c(SCC(=O)NCc2ccc3c(c2)OCO3)ncc(C(=O)Nc2ccc(F)cc2)c1=O,49*,-2,3,-14
Oc1cccc(Nc2nc(O)c(/C=C3\C=Nc4ccccc43)s2)c1,23,-12,nt,-6
N/C(=N\OC(=O)c1cccc(Br)c1)c1ccccc1,74*,1,-4,5
COc1ccc(NC(=O)c2oc3cc(C)c(C)cc3c2C)c(OC)c1,34,7,-14,-1
O=c1c2[nH]c3ccccc3c2nc2n1CCCS2,66*,-2,-13,5
COc1ccc(Nc2nc(N)nc(SCc3nnc(C)s3)n2)cc1,56*,-6,2,-4
Cc1cccc(OCCOC(=O)c2c(-c3ccccc3)noc2C)c1,1,11,-8,0
CNC(=O)CSc1nc2ccccc2c(=O)n1CCc1ccccc1,35,0,1,-7
CCC(=O)NC(=S)Nc1ccc(OC)cc1OC,70*,1,9,7
Cc1ncsc1C(=O)Nc1nc2c(s1)CC(C)CC2 (stereo not drawn),14,2,16,-3
CN(C)C(CNC(=O)c1cc(-c2ccco2)nc2ccccc12)c1ccccc1 (stereo not drawn),14,-2,nt,0
COCCNC(=O)CSc1nc2ccc(N3CCOCC3)cc2c(=O)n1CCc1ccccc1,73*,6,1,-4
COc1ccc(OC)c(C(=O)NC(CC(N)=O)c2ccc(NC(C)C)c([N+](=O)[O-])c2)c1 (stereo not drawn),10,6,-5,-10
Cc1cccc2nc(CNC(=O)CC3C(=O)NCCN3Cc3cccc(F)c3)cn12 (stereo not drawn),1,0,6,-7
CCOc1ccc(S(=O)(=O)NCCC(=O)N2CC=C(c3ccccc3)CC2)cc1,-2,4,nt,9
O=C1C=C(c2ccccc2)OC(=O)C1C(=O)c1ccccc1 (stereo not drawn),2,-4,121*,-25
SMILES,AHR act,proCasp3 act,PolyA inh,proCasp7 act
COc1cccc(C(=O)Nc2nc(-c3ccc4c(c3)OCO4)cs2)c1,68*,6,7,10
CCCCNC(=O)c1c(O)c2cccc3c2n(c1=O)CCC3,20,2,-1,3
COc1cccc(Nc2nc(-c3cccc(N4C(=O)c5ccccc5C4=O)c3)cs2)c1,46,3,8,-4
Cn1c(O)c(N=NC(=O)c2cc(-c3cccs3)nc3ccccc23)c2ccccc21,17,1,13,-6
Cc1nc2cc3nc(C(F)(F)F)[nH]c3cc2[nH]1,50*,-4,-4,-1
O=C(NC(=S)Nc1nc2c(ccc3ccccc32)s1)c1cccs1,67*,-8,-13,-8
CC[C@]12c3[nH]c4ccc(Cl)cc4c3CCN1C(=O)[C@@H](CC(=O)NCCC1=CCCCC1)C[C@@H]2C(=O)N1CCN(C(=O)C2CC2)CC1,nt,-3,nt,6
CCN(CC)CCNC(=O)c1cc2c(-c3ccc(Cl)cc3)nn(C)c2s1,53*,2,-12,5
O=C(Cc1nnc(NC(=O)c2ccccc2)s1)N/N=C/c1ccco1,115*,0,10,1
COc1ccc2[nH]c(-c3cccc(F)c3)cc(=O)c2c1,58*,4,1,-5
COc1ccc(/C=N\NC(=O)c2ccccc2)cc1COc1ccccc1,11,-13,-12,0
COC(=O)CSCc1nc2ccccc2[nH]c1=O,64*,-14,9,-7
Cn1c(=O)n(C)c2cc(NC(=O)COc3ccc(F)cc3)ccc21,-2,6,15,-1
C=CCNC(=S)Nc1sc2c(c1C(N)=O)CCCC2,58*,-18,-4,-21
